ChEMBL document CHEMBL3779820, “Discovery of a Novel Inhibitor of Histone Lysine-Specific Demethylase 1A (KDM1A/LSD1) as Orally Active Antitumor Agent” (J Med Chem, 2016)
Activity calls are given as the source filed them. No cut-off for these calls is given here.

Tests used:
[1] = biological target: T1, Lysine-specific histone demethylase 2 (Homo sapiens, UniProt Q8NB78); experiment: Inhibition of KDM1B (unknown origin)
T1 sequence (Q8NB78 whole entry): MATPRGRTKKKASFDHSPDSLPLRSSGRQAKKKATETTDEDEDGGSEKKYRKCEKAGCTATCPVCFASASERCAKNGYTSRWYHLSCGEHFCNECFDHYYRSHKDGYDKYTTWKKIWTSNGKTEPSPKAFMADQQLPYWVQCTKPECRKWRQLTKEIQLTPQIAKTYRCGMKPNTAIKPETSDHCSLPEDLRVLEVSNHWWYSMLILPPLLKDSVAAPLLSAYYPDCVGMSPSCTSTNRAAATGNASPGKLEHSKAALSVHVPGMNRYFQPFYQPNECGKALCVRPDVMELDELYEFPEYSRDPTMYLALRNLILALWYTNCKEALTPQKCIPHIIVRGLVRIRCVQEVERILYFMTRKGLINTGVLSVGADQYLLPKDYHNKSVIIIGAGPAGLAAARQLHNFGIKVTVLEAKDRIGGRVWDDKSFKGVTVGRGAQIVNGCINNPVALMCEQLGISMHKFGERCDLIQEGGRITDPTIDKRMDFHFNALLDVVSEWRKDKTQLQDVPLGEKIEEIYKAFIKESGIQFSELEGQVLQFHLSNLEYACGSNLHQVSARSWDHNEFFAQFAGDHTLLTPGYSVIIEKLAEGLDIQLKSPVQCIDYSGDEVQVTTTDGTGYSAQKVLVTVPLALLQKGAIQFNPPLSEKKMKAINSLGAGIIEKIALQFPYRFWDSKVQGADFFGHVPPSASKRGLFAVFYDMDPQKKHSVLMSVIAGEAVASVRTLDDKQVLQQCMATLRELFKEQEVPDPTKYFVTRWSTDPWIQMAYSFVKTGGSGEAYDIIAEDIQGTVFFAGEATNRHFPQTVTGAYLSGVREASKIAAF

[2] = Anticlonogenic activity against human THP1 cells assessed as inhibition of colony formation of cells at 0.5 uM measured after 13 days relative to control; assay type: functional; conditions: THP-1, […]
How it was run: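 THP-1 cells (RPMI, 10% FBS, 2 mM L-glutamine, 37°C, 5% CO2) plated at 250 cells/plate in enriched methylcellulose medium with compound at 0.5 µM for 13 days.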

[3] = Anticlonogenic activity against 129sv mouse APL blast cells assessed as inhibition of colony formation of cells at 0.25 uM measured after 7 days relative to control; assay type: functional; conditions: 168 h
[4] = biological target: Lysine-specific histone demethylase 1A (Homo sapiens) (UniProt O60341); experiment: Inhibition of KDM1A in human NB4 cells assessed as increase in GFI1B mRNA expression at biochemical IC50 measured after 24 hrs by RT-PCR analysis relative to control; assay type: cell-based; conditions: NB-4
LSD1/CoREST complex = LSD1/CoREST complex (Homo sapiens, UniProt O60341); experiment: Inhibition of human recombinant KDM1A/CoREST expressed in Escherichia coli using mono-methylated H3-K4 peptide as substrate assessed as H2O2 release preincubated for 15 mins followed by substrate addition measured for 12 mins by fluorescence-based microplate reader analysis
How it was run: (§1)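 Human recombinant KDM1A/CoREST, KDM1B, MAO A and MAO B used as enzyme sources; compounds incubated with the enzyme and results expressed as IC50.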

[5] = biological target: Lysine-specific histone demethylase 1A (Homo sapiens) (UniProt O60341); experiment: Inhibition of KDM1A in human NB4 cells assessed as increase in CD11b mRNA expression at biochemical IC50 measured after 24 hrs by RT-PCR analysis relative to control; assay type: cell-based; conditions: NB-4
[6] = biological target: T2, Amine oxidase [flavin-containing] A (Homo sapiens, UniProt P21397); experiment: Inhibition of human recombinant MAOA expressed in Pichia pastoris preincubated for 15 mins measured after 30 mins by bioluminescent-coupled assay; how it was run: as §1
T2 sequence (P21397 whole entry): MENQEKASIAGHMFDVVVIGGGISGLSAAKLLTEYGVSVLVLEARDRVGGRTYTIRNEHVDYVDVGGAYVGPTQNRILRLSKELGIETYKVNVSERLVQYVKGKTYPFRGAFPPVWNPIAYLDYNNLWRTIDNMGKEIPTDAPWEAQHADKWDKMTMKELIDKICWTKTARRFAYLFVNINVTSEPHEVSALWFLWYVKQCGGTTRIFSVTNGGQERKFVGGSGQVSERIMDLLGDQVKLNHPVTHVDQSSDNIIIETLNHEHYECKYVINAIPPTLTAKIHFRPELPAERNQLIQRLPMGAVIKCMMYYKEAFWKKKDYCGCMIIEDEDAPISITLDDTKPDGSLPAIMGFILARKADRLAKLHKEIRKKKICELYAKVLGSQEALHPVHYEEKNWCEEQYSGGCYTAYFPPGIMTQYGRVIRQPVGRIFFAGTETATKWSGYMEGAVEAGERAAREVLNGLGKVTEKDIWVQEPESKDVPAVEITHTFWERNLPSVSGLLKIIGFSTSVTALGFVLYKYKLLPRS

THP-1 [7] = experiment: Induction of differentiation of human THP1 cells assessed assessed as alteration in morphology of colonies after 13 days by May Grunwald-Giemsa staining based assay; assay type: functional, cell-based
How it was run: (§2)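 THP-1 cells cultured 13 days in semisolid methylcellulose with compound at 0.5 µM; colony morphology imaged, and cells recovered at end of culture examined as May Grunwald-Giemsa-stained cytospin preparations.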

[8] = Antitumor activity against 129SvEv mouse APL blast cells implanted in nonirradiated 129SvEv mouse assessed as increase in survival of leukemic mouse at 0.0125 mg/kg, ip administered for 5 days per week for 2 weeks by Kaplan-Meier plot analysis relative to vehicle control; assay type: functional
How it was run: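 One million leukemic blasts from 129SvEv mice given iv to non-irradiated syngeneic recipients; groups of at least 6 mice randomized. Dosing began once blasts appeared in peripheral blood (about day 10). Drug dissolved in 40% PEG 400 in 5% glucose and given ip. Survival compared with the vehicle group by Kaplan–Meier analysis.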

THP-1 [9] = experiment: Induction of differentiation of human THP1 cells after 13 days by cytospin assay; assay type: functional, cell-based; how it was run: as §2
[10] = Antitumor activity against 129SvEv mouse APL blast cells implanted in nonirradiated 129SvEv mouse assessed as increase in survival of leukemic mouse at 27 mg/kg, po administered for 5 days per week for 2 weeks by Kaplan-Meier plot analysis relative to vehicle control; assay type: functional
How it was run: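 Gavage in 40% PEG 400 in 5% glucose began once peripheral-blood blasts appeared (about day 10). Survival analysed by Kaplan–Meier versus vehicle. Separate arm for GFI1B: spleen cells taken after 3 days of dosing, qRT-PCR normalized to TBP.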

[11] = biological target: T3, Amine oxidase [flavin-containing] B (Homo sapiens, UniProt P27338); experiment: Inhibition of human recombinant MAOB expressed in Pichia pastoris preincubated for 15 mins measured after 30 mins by bioluminescent-coupled assay; how it was run: as §1
T3 sequence (P27338 whole entry): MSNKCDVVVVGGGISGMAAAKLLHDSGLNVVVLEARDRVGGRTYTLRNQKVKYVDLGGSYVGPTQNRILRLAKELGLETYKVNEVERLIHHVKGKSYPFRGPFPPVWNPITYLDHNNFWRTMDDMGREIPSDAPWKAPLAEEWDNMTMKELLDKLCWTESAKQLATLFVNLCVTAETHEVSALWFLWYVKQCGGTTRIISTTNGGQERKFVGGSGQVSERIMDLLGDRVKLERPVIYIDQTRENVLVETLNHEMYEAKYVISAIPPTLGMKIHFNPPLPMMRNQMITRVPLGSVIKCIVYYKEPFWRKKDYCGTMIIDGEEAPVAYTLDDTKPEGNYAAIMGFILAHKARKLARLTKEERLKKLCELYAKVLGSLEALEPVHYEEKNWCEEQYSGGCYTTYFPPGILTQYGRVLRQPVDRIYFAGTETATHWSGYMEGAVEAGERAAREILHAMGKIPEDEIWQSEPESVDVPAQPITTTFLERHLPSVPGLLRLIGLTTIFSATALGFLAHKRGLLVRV

[12] = Cmax in CD1 mouse at 5 mg/kg, iv administered as single dose; assay type: ADME, organism-based; parameters: dose 5 mg/kg, route intravenous; conditions: in vivo
How it was run: (§3)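 Single dose to CD1 mice: 5 mg/kg iv in 5% glucose with 10% tween 80, or 15 mg/kg orally in 5% glucose with 40% PEG. Plasma parameters derived from concentration–time profiles.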

[13] = Half life in CD1 mouse at 5 mg/kg, iv administered as single dose; assay type: ADME, organism-based; conditions: in vivo; how it was run: as §3
[14] = AUC (0 to infinity) in CD1 mouse at 5 mg/kg, iv administered as single dose; assay type: ADME, organism-based; parameters: dose 5 mg/kg, time infinity, route intravenous; conditions: in vivo; how it was run: as §3
[15] = Clearance in CD1 mouse at 5 mg/kg, iv administered as single dose; assay type: ADME, organism-based; conditions: in vivo; how it was run: as §3
Mus musculus [16] = experiment: Terminal volume of distribution in CD1 mouse at 5 mg/kg, iv administered as single dose; assay type: ADME, organism-based; conditions: in vivo; how it was run: as §3
[17] = Tmax in CD1 mouse at 15 mg/kg, po administered as single dose; assay type: ADME, organism-based; conditions: in vivo; how it was run: as §3
[18] = Cmax in CD1 mouse at 15 mg/kg, po administered as single dose; assay type: ADME, organism-based; parameters: dose 15 mg/kg, route oral; conditions: in vivo; how it was run: as §3
[19] = AUC (0 to infinity) in CD1 mouse at 15 mg/kg, po administered as single dose; assay type: ADME, organism-based; parameters: dose 15 mg/kg, time infinity, route oral; conditions: in vivo; how it was run: as §3
[20] = Oral bioavailability in CD1 mouse at 15 mg/kg administered as single dose; assay type: ADME, organism-based; conditions: in vivo; how it was run: as §3
Mus musculus [21] = experiment: Toxicity in nonirradiated 129SvEv mouse implanted with 129SvEv mouse APL blast cells assessed as change in body weight at 27 mg/kg, po administered for 5 days per week for 2 weeks measured during compound dosing; assay type: organism-based; conditions: in vivo

SMILES | IC50 [1] | inhibition at 0.5 µM [2] | inhibition at 0.25 µM [3] | fold change (FC) [4] | IC50 (LSD1/CoREST complex) | fold change (FC) [5] | IC50 [6] | IC50 [11] | also measured
N[C@@H]1C[C@H]1c1ccc(NC(=O)c2ccccc2)cc1 | 58300 nM | 8% | 73% | – | – | – | – | – | –
CN1CCN(c2ccc(C(=O)Nc3ccc([C@H]4C[C@@H]4N)cc3)cc2)CC1 | – | – | – | 3 | 230 nM | 3.1 | – | – | –
CN1CCN(c2ccc(C(=O)Nc3ccc([C@@H]4C[C@H]4N)cc3)cc2)CC1 [listing 1 of 2 here] | – | – | – | – | 84 nM | – | – | – | –
N[C@H]1CC[C@H](N[C@@H]2C[C@H]2c2ccccc2)CC1 | 43400 nM | 58% | 84% | 7 | – | 5.1 | 48400 nM | – | Activity (THP-1 [7]): Active; Activity [8]: 14%; Activity (THP-1 [9]): Active
CN1CCN(c2ccc(C(=O)Nc3ccc([C@@H]4C[C@H]4N)cc3)cc2)CC1 [listing 2 of 2 here] | – | – | – | 4.2 | – | 3.9 | – | – | –
Cl.N[C@@H]1C[C@H]1c1ccc(NC(=O)c2cccc(N3CCOC3=O)c2)cc1 (racemic) | 12600 nM | 51% | 79% | 4.3 | 28 nM | 2.9 | 90.5 nM | 80200 nM | Activity [10]: 15%; Activity (THP-1 [7]): Active; Cmax [12]: 3650 nM; half-life [13]: 1.92 h; AUC(0-inf) [14]: 4.62 µM·h; clearance [15]: 49.7 mL/min/kg; Vz/F (Mus musculus [16]): 8.45 L/kg; Tmax [17]: 0.667 h; Cmax [18]: 1140 nM; AUC(0-inf) [19]: 7.12 µM·h; bioavailability [20]: 55.8%; Activity (THP-1 [9]): Active; Activity (Mus musculus [21]): Non-toxic
N[C@@H]1C[C@H]1c1ccc(NC(=O)c2ccc(-c3ccoc3)cc2)cc1 (racemic) | 51000 nM | – | – | – | 22.5 nM | – | 40 nM | 87 nM | –
N[C@@H]1C[C@H]1c1ccc(NC(=O)c2ccc(N3CCOC3=O)cc2)cc1 (racemic) | – | – | – | – | 33.5 nM | – | 29.7 nM | 1600 nM | –
